Data from the M2OR odorant receptor database.

What was measured:
Conditions in all cases: stereoisomer not certain
[1] = target: T1, Or1m1 (Mus musculus) (UniProt Q8VFM9)
T1 sequence (whole entry): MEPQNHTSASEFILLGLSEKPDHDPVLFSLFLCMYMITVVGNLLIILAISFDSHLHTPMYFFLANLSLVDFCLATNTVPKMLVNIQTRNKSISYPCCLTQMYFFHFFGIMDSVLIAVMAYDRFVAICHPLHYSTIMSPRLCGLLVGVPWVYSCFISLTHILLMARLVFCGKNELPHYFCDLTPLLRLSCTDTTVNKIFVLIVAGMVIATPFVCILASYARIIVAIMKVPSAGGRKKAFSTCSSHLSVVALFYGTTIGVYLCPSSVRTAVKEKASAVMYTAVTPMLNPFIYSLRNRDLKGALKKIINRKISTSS
Outline: (§1)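 Assay methods differ from source to source, frequently being transient luciferase assays in mammalian cell lines. For each receptor–molecule pair, the label responsive (active) applies when the original authors judged the measured signal statistically different from baseline, and non-responsive (inactive) applies otherwise.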

[2] = target: T2, Or2c1 (Mus musculus) (UniProt P23275)
T2 sequence (whole entry): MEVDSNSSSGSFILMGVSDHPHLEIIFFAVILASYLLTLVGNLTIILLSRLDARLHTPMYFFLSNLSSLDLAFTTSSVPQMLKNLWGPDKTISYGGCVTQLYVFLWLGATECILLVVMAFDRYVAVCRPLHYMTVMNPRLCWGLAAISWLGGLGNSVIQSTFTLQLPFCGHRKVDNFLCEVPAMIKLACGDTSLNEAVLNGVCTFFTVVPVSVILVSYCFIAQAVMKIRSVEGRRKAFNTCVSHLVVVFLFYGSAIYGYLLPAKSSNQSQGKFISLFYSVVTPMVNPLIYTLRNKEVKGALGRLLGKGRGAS
Outline: as §1

[3] = target: T3, Or5ar1 (Mus musculus) (UniProt Q8VGS3)
T3 sequence (whole entry): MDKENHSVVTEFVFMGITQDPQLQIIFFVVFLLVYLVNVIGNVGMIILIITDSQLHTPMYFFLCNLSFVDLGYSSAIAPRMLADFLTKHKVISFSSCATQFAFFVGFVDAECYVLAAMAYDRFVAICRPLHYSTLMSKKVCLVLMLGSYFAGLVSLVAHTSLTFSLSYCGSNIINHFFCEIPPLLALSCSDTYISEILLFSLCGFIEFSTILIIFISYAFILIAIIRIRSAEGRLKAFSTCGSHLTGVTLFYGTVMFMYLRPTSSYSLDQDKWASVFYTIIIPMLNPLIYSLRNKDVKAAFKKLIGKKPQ
Outline: as §1

[4] = target: T4, Or10j5 (Mus musculus) (UniProt Q62007)
T4 sequence (whole entry): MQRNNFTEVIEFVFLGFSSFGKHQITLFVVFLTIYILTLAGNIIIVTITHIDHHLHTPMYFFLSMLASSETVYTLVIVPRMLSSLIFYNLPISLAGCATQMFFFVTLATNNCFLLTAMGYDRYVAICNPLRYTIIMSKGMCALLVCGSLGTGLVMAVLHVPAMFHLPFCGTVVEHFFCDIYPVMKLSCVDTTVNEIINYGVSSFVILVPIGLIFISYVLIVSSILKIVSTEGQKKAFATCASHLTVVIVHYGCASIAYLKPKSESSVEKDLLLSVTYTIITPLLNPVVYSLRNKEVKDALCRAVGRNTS
Outline: as §1

Compound	odorant receptor agonist call [1]	odorant receptor agonist call [2]	odorant receptor agonist call [3]	odorant receptor agonist call [4]
CCCCCCCCCCO	inactive	inactive	inactive	–
CCCCCOC(=O)CCCCC	inactive	active	inactive	–
CCCCCCC(C)=O	inactive	inactive	inactive	–
CCCCCCOC(C)=O	inactive	inactive	inactive	–
CCCCCCCCS	inactive	active	inactive	–
CCCCCCCCOC=O	inactive	–	inactive	–
O=C([O-])CCCCCCCC(=O)[O-].[H+].[H+]	inactive	–	inactive	inactive
CCCCCC(=O)CC	inactive	inactive	inactive	–
CC(=O)OCCc1ccccc1	inactive	–	inactive	–
CC(=O)OC1(C)CCC23CC1C(C)(C)C2CCC3C (stereo not drawn)	active	–	inactive	–
Cc1ccccc1OC(=O)C(C)C	inactive	–	inactive	–
Cc1ccc2c(c1)OCC(=O)CO2	inactive	–	inactive	–
CCCO	inactive	–	inactive	–
CCCCCCCCCCOC(C)=O	inactive	–	inactive	–
CC(C)CS	inactive	–	inactive	–
CCC=CCCC=CC=O	inactive	–	inactive	–
c1ccc2ncccc2c1	inactive	–	inactive	–
CCc1ccc(O)cc1	inactive	–	inactive	–
CC(C)=C1CCC(C)CC1=O (stereo not drawn)	inactive	–	inactive	–
CCCCCCC=CC=O	inactive	–	inactive	–
CCCCCC(C)O (stereo not drawn)	inactive	–	inactive	–
CCCCCOC(=O)CCC	inactive	–	inactive	–
CCCCCCC(C)O (stereo not drawn)	inactive	–	inactive	–
Cc1ccc(C(C)C)c(O)c1	inactive	–	inactive	–
C1CCOCC1	inactive	–	inactive	–
CC(C)CCN	inactive	–	inactive	–
CSSSC	inactive	–	inactive	–
OCCCCCCCCCO	inactive	–	inactive	–
